Publication PMC11661456 (Science Advances, 2024)
“Also recorded” adds a separate entry of the source.

What was measured:
[1] = tested on: A. baumannii; experiment: Colistin E-test; format: cell-based
[2] = tested on: K. pneumoniae; experiment: Colistin E-test; format: cell-based; details: ATCC 43816 upon MCR-1 expression
[3] = tested on: mcr-1–expressing A. baumannii; experiment: Bacterial lysis assay, mcr-1-expressing A. baumannii; format: cell-based
How it was run: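 mcr-1–bearing A. baumannii and its ΔbioC mutant washed three times in biotin-free PBS, then seeded at 2 × 10^8 CFU/ml into 2 ml PBS with or without colistin (8 μg/ml). PBS-only groups served as untreated controls. Positive control arms used a reference inhibitor (4 μg/ml) alone, colistin (8 μg/ml) alone, or both together.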

[4] = tested on: mcr-1–harboring K. pneumoniae; experiment: Bacterial lysis assay, mcr-1-harboring K. pneumoniae; format: cell-based; details: colistin 8 μg/ml; MCR-1-expressing K. pneumoniae ΔbioC (FYJ6186)
[5] = biological target: T1, AbBioC (Acinetobacter baumannii, UniProt A0A1E3M3A7); experiment: Isothermal titration calorimetry of ligand binding to AbBioC; design: species or system A. baumannii; details: for binding stoichiometry (N): ITC, single binding site model, mean ± SD (n = 3)
T1 sequence (A0A1E3M3A7 1-249): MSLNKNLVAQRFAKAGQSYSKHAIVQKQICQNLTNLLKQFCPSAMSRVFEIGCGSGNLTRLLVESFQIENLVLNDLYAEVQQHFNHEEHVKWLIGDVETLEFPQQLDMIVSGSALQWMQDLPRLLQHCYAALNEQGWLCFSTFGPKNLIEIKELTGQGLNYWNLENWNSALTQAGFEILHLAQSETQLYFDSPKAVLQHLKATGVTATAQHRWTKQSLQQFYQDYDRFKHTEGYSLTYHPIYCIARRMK
How it was run: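 His6-SUMO-tagged AbBioC, Ni-NTA purified. ITC at 25°C in 20 mM tris (pH 8.0), 300 mM NaCl. AbBioC (20 μM) in cell, titrated with SAM or test compound (200 μM) in 20 injections: 0.4 μl first, then 2.0 μl every 120 s. Data fitted to single-site model; N and Kd given as mean ± SD of three replicates.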

[6] = biological target: T2, AbBioC methyltransferase (Acinetobacter baumannii, UniProt A0A1E3M3A7); format: biochemical, A. baumannii
T2 sequence (A0A1E3M3A7 1-249): T1 sequence (A0A1E3M3A7 1-249)

[7] = tested on: bioC-expressing bacterium; experiment: Effect of free SIN on viability of bioC-expressing bacterium; format: cell-based; details: free (not nanoparticle-loaded) SIN
[8] = tested on: BcBioC; details: in vitro; cited from earlier work

Row | Kd [5] | binding stoichiometry (N) [5] | binding affinity of SIN compared with SAM (fold, Kd) ([5]; ITC Kd of SIN versus the physiological ligand SAM) | Ki [6] | Molecule | colistin MIC (E-test) ([1]; AB18PR065 + mcr-4.3, 0.2% glu M9) | colistin MIC (E-test) ([1]; ATCC 17978 + plasmid-borne mcr-1, LB) | colistin MIC (E-test) ([1]; ATCC 17978 without mcr-1, LB) | colistin MIC (E-test) [2] | bacterial lysis / viability ([3]; colistin 8 μg/ml alone, FYJ6179 in PBS, 20 hours) | bacterial killing by colistin of the ΔbioC mutant ([3]; colistin 8 μg/ml, mcr-1–expressing A. baumannii ΔbioC (FYJ6181)) | bacterial killing by colistin of the ΔbioC mutant [4] | effect on the ability of AbBioC to initiate biotin synthesis ([6]; DTB/biotin bioassay, in vitro reconstituted system) | ability of free SIN to diminish bacterial viability [7] | inactivation of BcBioC enzyme [8]
1 |  |  |  |  | colistin | 8.0 µg/mL | 4.0 µg/mL | 0.5 µg/mL | 32 µg/mL | neither MAC13772 inhibitor (4 μg/ml) nor colistin (8 μg/ml) lysed bacterial cells | resensitize; also recorded: vulnerability | fails to render the K. pneumoniae ΔbioC mutant insusceptible |  |  | 
2 | 2570 ± 750 nM | 0.95 ± 0.13 |  |  | C[S+](CC[C@H](N)C(=O)[O-])C[C@H]1O[C@@H](n2cnc3c(N)ncnc32)[C@H](O)[C@@H]1O (stereo partly drawn) [SAM, S-adenosyl-L-methionine] |  |  |  |  |  |  |  |  |  | 
3 | 808 ± 135 nM | 1.180 ± 0.008 | around threefold | ~370 nM | Nc1ncnc2c1ncn2[C@@H]1O[C@H](C[C@@H](N)CC[C@H](N)C(=O)O)[C@@H](O)[C@H]1O [SIN, sinefungin] |  |  |  |  |  |  |  | efficiently interferes; also recorded: effectively kills AbBioC | inability | efficiently inactivate
